This note sets out measurements from ChEMBL document CHEMBL1144244, “Synthesis and biological activity of enantiomeric pairs of 5-[(E)-cycloalk-2-enylidenemethyl]thiolactomycin congeners” (Bioorg Med Chem Lett, 2008).

One test has as its system Staphylococcus aureus. Description: Antibacterial activity against Staphylococcus aureus Smith by agar dilution method. The class given is functional. An outline of the steps:
(§1)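 MICs determined by agar dilution following CLSI guideline M7-A6 (2003).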
On the technique in general: In agar dilution the substance is mixed into plates at graded concentrations.

Another test has as its system Moraxella catarrhalis. The test can be described thus: Antibacterial activity against Moraxella catarrhalis ATCC 25238 by agar dilution method. The class given is functional. A digest of the protocol:
as §1

Test [1] is described as follows: Inhibition of fatty acid synthase type 1 in human HepG2 cells assessed as [1-14C]acetate incorporation into cellular fatty acid. It is filed as cell-based.
The next test deals with Haemophilus influenzae. Description: Antibacterial activity against Haemophilus influenzae IID983 by agar dilution method. It is filed as functional. An outline of the steps:
as §1

Values after ≈ are worked out from the molar mass of the structure shown.

For `C=C/C(C)=C/[C@]1(C)SC(=O)C(C)=C1O`, the MIC in the test on Staphylococcus aureus and in the test on Moraxella catarrhalis was above 128 µg/mL in each case. Moreover, in test [1], the IC50 turned out to be 0.0437 µg/mL (≈ 0.208 µM).
As to `CC1=C(O)[C@@](C)(/C=C2/C=CCCCC2)SC1=O`, the MIC in the test on Staphylococcus aureus, against Moraxella catarrhalis and with Haemophilus influenzae was above 64 µg/mL throughout. Further, the IC50 in test [1] came out at 0.0254 µg/mL (≈ 0.101 µM).
As for `CC1=C(O)[C@](C)(/C=C2/C=C\CCCCC2)SC1=O`, the MIC was above 128 µg/mL in the test with Staphylococcus aureus, 64 µg/mL (≈ 242 µM) against Moraxella catarrhalis and above 128 µg/mL against Haemophilus influenzae. Besides, in test [1], the IC50 worked out at 0.0116 µg/mL (≈ 0.0439 µM).
Regarding `C=C/C(C)=C/[C@@]1(C)SC(=O)C=C1O`, the MIC is above 128 µg/mL in the test with Staphylococcus aureus, 16 µg/mL (≈ 81.5 µM) with Moraxella catarrhalis and 32 µg/mL (≈ 163 µM) in the test with Haemophilus influenzae. Moreover, the IC50 in test [1] was above 0.08 µg/mL.
The matching figures for `CC1=C(O)[C@@](C)(/C=C2/C=CCCC2)SC1=O`: above 64 µg/mL, above 64 µg/mL, above 64 µg/mL and above 0.08 µg/mL.
The matching figures for `CC1=C(O)[C@](C)(/C=C2/C=CCCCC2)SC1=O`: above 64 µg/mL, above 64 µg/mL, above 64 µg/mL and 0.0149 µg/mL (≈ 0.0595 µM).
Take `C=C1C(=O)OC(CCCCCCCC)C1C(=O)O` (stereo unspecified): the IC50 in test [1] is 0.0074 µg/mL (≈ 0.0291 µM).
In the case of `C[C@]1(/C=C2/C=CCCC2)SC(=O)C=C1O`, the MIC in the test on Staphylococcus aureus, against Moraxella catarrhalis and against Haemophilus influenzae was above 64 µg/mL in each case. For the same compound, the IC50 in test [1] was determined as 0.057 µg/mL (≈ 0.256 µM).
For `C=C/C(C)=C/[C@@]1(C)SC(=O)C(C)=C1O` [THIOLACTOMYCIN], the MIC in the test with Staphylococcus aureus worked out at 128 µg/mL (≈ 609 µM); in the test on Moraxella catarrhalis, 0.25 µg/mL (≈ 1.19 µM); against Haemophilus influenzae, 2 µg/mL (≈ 9.51 µM). The IC50 in test [1] was above 0.08 µg/mL.
The matching figures for `CC1=C(O)[C@](C)(/C=C2/C=CCCC2)SC1=O`: above 64 µg/mL, above 64 µg/mL, above 64 µg/mL and above 0.08 µg/mL.
In the same order, the values of `C[C@]1(/C=C2/C=C\CCCCC2)SC(=O)C=C1O` are above 128 µg/mL, 128 µg/mL (≈ 511 µM), above 128 µg/mL and 0.0195 µg/mL (≈ 0.0779 µM).
On to `O=C(O)c1cn(C2CC2)c2cc(N3CCNCC3)c(F)cc2c1=O` [CIPROFLOXACIN], for which the MIC with Staphylococcus aureus is 0.063 µg/mL (≈ 0.19 µM); with Moraxella catarrhalis, 0.031 µg/mL (≈ 0.0936 µM); with Haemophilus influenzae, 0.008 µg/mL (≈ 0.0241 µM).
For `C=C/C(C)=C/[C@]1(C)SC(=O)C=C1O`, the MIC against Staphylococcus aureus and in the test on Moraxella catarrhalis was above 128 µg/mL in each case. In addition, the IC50 in test [1] amounted to 0.019 µg/mL (≈ 0.0968 µM).
On to `C[C@@]1(/C=C2/C=C\CCCCC2)SC(=O)C=C1O`, for which the results for the MIC in the test on Staphylococcus aureus, in the test on Moraxella catarrhalis and in the test with Haemophilus influenzae were above 128 µg/mL, 64 µg/mL (≈ 256 µM) and above 128 µg/mL, respectively. The IC50 in test [1] amounted to 0.0246 µg/mL (≈ 0.0983 µM).
For `C[C@@]1(/C=C2/C=CCCC2)SC(=O)C=C1O`, the MIC with Staphylococcus aureus, in the test with Moraxella catarrhalis and in the test on Haemophilus influenzae was above 64 µg/mL each time. In addition, the IC50 in test [1] was 0.0189 µg/mL (≈ 0.085 µM).
As to `CC1=C(O)[C@@](C)(/C=C2/C=C\CCCCC2)SC1=O`, the results for the MIC against Staphylococcus aureus, with Moraxella catarrhalis and against Haemophilus influenzae were above 128 µg/mL, 64 µg/mL (≈ 242 µM) and above 128 µg/mL, respectively. In addition, the IC50 in test [1] turned out to be 0.0418 µg/mL (≈ 0.158 µM).
Regarding `C[C@@]1(/C=C2/C=CCCCC2)SC(=O)C=C1O`, the MIC with Staphylococcus aureus, in the test with Moraxella catarrhalis and in the test on Haemophilus influenzae was above 64 µg/mL throughout. For the same compound, in test [1], the IC50 was 0.0226 µg/mL (≈ 0.0956 µM).
Take `C[C@]1(/C=C2/C=CCCCC2)SC(=O)C=C1O`: the MIC in the test on Staphylococcus aureus, in the test with Moraxella catarrhalis and against Haemophilus influenzae was above 64 µg/mL in each case. Moreover, in test [1], the half-inhibitory concentration (IC50) was determined as 0.0133 µg/mL (≈ 0.0563 µM).

One may read the IC50 as the concentration that gives 50% inhibition.
